Measurements reported in ChEMBL document CHEMBL4219151, “Piperidinyl Ureas Chemically Control Defective in Cullin Neddylation 1 (DCN1)-Mediated Cullin Neddylation” (J Med Chem, 2018).
≈ marks a conversion by molar mass, not a printed value. Calls of active or inactive are those of the source. The calls are words filed in the database; no cut-off is given here.

Key:
HCC95 = test: Growth inhibition of human HCC95 cells; type: functional, cell-based
Method in brief: (§1)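 In vitro monolayer proliferation assay in BJ cells (normal fibroblasts lacking DCN1 amplification) and HCC95 cells (squamous cell carcinoma line carrying DCN1 amplification). EC50 is reported as mean ± standard deviation from at least one experiment run in triplicate. A ">" value means less than 50% growth inhibition at the highest concentration tested.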

[1] = Permeability of the compound at 10 uM by PAMPA; type: ADME; details: for Papp at 10 µM: PAMPA, read-out: permeability; for permeability: pampa, 10 µM
Method in brief: (§2)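 Measured in triplicate within at least one experiment; values reported as mean ± standard deviation.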

BJ = test: Growth inhibition of human BJ cells; type: cell-based; method in brief: as §1
[2] = Solubility of the compound at pH 7.4 after 18 hrs by UV-spectroscopy; type: physicochemical; details: buffer; method in brief: as §2
DCN1-like protein 1 [3] = target: T1, DCN1-like protein 1 (Homo sapiens, UniProt Q96GG9)
DCN1-like protein 1 [4] = target: T1, DCN1-like protein 1; test: Inhibition of human DCN1-mediated cullin neddylation assessed as reduction in transfer of fluorescein-5-maleimide-tagged NEDD8 from N-terminally acetylated human UBE2M to CUL2-CTD measured for 10 sec by pulse-chase assay
DCN1-like protein 1 [5] = target: T1, DCN1-like protein 1; test: Binding affinity biotinylated human GST-tagged DCN1 by ITC method
Homo sapiens = organism: Homo sapiens; test: Inhibition of human RBX1-catalyzed CUL2(CTD) neddylation assessed as reduction in transfer of N-terminal cys-tagged NEDD8 from UBE2M to CUL2-CTD at 12.5 uM measured up to 6 mins by pulse-chase assay
Method in brief: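 In vitro pulse-chase monitoring NEDD8 transfer from UBE2M to the CUL2 C-terminal domain, stimulated by DCN1 together with RBX1. The CUL2 domain stands in for cullins 1-5. The assay is a variation of a previously published pulse-chase format, also run against each of the five DCN family members.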

[6] = target: T2, DCN1-like protein 3 (Homo sapiens) (UniProt Q8IWE4); test: Inhibition of human DCN3-mediated cullin neddylation assessed as reduction in transfer of fluorescein-5-maleimide-tagged NEDD8 from N-terminally acetylated human UBE2M to CUL2-CTD at 50 uM measured for 2 mins by pulse-chase assay
T2 sequence (whole entry): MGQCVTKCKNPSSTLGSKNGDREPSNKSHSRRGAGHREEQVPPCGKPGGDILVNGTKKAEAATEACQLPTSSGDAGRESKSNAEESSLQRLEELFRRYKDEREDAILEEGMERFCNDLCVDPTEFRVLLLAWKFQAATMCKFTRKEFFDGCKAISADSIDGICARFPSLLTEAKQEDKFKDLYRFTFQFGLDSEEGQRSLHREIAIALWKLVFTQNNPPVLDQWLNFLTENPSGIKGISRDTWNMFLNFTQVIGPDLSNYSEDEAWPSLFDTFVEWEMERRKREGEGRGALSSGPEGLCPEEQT

[7] = target: T3, DCN1-like protein 4 (Homo sapiens) (UniProt Q92564); test: Inhibition of human DCN4-mediated cullin neddylation assessed as reduction in transfer of fluorescein-5-maleimide-tagged NEDD8 from N-terminally acetylated human UBE2M to CUL2-CTD at 50 uM measured for 1 min by pulse-chase assay
T3 sequence (whole entry): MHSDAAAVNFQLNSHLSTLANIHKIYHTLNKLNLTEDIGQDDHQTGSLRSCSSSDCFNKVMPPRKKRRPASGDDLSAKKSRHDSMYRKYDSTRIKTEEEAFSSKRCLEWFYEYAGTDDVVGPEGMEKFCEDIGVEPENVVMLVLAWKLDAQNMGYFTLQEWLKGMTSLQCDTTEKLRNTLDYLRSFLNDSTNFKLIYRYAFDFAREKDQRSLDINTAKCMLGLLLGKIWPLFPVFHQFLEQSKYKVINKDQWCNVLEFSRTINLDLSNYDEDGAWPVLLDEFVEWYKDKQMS

[8] = target: T2, DCN1-like protein 3 (Homo sapiens); test: Inhibition of human DCN3 stimulated N-terminal cys-tagged NEDD8 transfer from UBE2F to CUL2(CTD)-RBX1 at 10 uM measured up to 2 mins by pulse-chase assay
[9] = target: T4, DCN1-like protein 5 (Homo sapiens) (UniProt Q9BTE7); test: Inhibition of human DCN5-mediated cullin neddylation assessed as reduction in transfer of fluorescein-5-maleimide-tagged NEDD8 from N-terminally acetylated human UBE2M to CUL2-CTD at 50 uM measured for 1 min by pulse-chase assay
T4 sequence (whole entry): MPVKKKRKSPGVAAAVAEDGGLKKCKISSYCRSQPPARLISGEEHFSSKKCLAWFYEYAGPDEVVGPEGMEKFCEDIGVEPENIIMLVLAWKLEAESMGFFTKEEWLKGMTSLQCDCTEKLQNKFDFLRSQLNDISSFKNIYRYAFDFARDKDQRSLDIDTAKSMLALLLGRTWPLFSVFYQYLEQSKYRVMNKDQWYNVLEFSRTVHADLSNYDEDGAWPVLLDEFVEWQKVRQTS

[10] = target: DCN1-like protein 2 (Homo sapiens) (UniProt Q6PH85); test: Inhibition of human DCN2-mediated cullin neddylation assessed as reduction in transfer of fluorescein-5-maleimide-tagged NEDD8 from N-terminally acetylated human UBE2M to CUL2-CTD at 12.5 and 50 uM measured for 10 sec by pulse-chase assay
[11] = target: NEDD8 activating enzyme (Homo sapiens) (UniProt Q8TBC4+Q13564); test: Inhibition of human NAE1-UBA3 E1 activating enzyme assessed as reduction in CUL3 neddylation by measuring inhibition of UBE2M thiol-ester formation at 50 uM up to 60 mins by pulse-chase assay; type: protein-complex assay

T1 sequence (Q96GG9 whole entry): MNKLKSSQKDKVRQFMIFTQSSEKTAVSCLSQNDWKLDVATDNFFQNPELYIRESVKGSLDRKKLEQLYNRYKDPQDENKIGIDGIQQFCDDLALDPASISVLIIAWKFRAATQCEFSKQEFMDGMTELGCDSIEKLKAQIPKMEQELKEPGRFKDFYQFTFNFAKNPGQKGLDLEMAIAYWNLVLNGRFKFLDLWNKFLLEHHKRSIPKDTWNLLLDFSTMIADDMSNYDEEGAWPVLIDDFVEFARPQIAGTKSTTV
Chain of DCN1-like protein 2 (Homo sapiens) (Q6PH85 whole entry): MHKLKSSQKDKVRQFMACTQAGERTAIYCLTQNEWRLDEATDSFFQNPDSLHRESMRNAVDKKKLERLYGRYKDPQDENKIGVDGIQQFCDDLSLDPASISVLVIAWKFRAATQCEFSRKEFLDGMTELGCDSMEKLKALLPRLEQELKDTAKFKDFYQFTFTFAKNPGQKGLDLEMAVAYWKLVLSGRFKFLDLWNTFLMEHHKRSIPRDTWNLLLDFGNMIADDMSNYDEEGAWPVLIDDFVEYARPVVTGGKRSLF

SMILES | EC50 (HCC95) | Papp at 10 µM [1] | EC50 (BJ) | solubility at 18 h [2] | IC50 (DCN1-like protein 1 [3]) | EC50 (DCN1-like protein 1 [4]) | Kd (DCN1-like protein 1 [5]) | permeability [1] | inhibition (Homo sapiens) | inhibition [6] | inhibition [7] | inhibition [8] | inhibition [9] | inhibition [10] | inhibition [11]
CCCN1CCC(N(Cc2ccc3c(c2)OCO3)C(=O)Nc2cccc(C(F)(F)F)c2)CC1 | > 40 µM | > 22000 nm/s | > 23 µM | 66 µM (≈ 30.6 µg/mL) |  |  |  |  |  |  |  |  |  |  | 
CCCN1CCC(N(Cc2ccco2)C(=O)Nc2cccc(C(F)(F)F)c2)CC1 | > 23 µM | > 22000 nm/s | > 23 µM | 69 µM (≈ 28.3 µg/mL) | 0.75 µM | 0.57 µM | 0.7 µM |  |  |  |  |  |  |  | 
CCCCN1CCC(N(Cc2ccc3c(c2)OCO3)C(=O)Nc2cccc(C(F)(F)F)c2)CC1 | 46 µM | > 22000 nm/s | > 40 µM | 71 µM (≈ 33.9 µg/mL) | 0.36 µM | 0.11 µM |  |  |  |  |  |  |  |  | 
CCCN1CCC(N(Cc2cccnc2)C(=O)Nc2cccc(C(F)(F)F)c2)CC1 | > 23 µM |  | > 23 µM | < 0.1 µM |  |  |  | 13000 nm/s |  |  |  |  |  |  | 
O=C(Nc1cccc(C(F)(F)F)c1)NC1CCN(Cc2ccccc2)CC1 | > 32 µM | 6700 nm/s | > 24 µM | 32 µM (≈ 12.1 µg/mL) |  |  |  |  |  |  |  |  |  |  | 
CCCN1CCC(N(Cc2cc(F)cc(C(F)(F)F)c2)C(=O)Nc2cccc(C(F)(F)F)c2)CC1 | 21 µM | > 22000 nm/s | > 23 µM | 37 µM (≈ 18.7 µg/mL) | 1 µM | 0.18 µM |  |  | inactive |  |  |  |  |  | 
CCCC(C)N1CCC(N(Cc2ccccc2)C(=O)Nc2cccc(C(F)(F)F)c2)CC1 (stereo not given) | 47 µM |  | > 40 µM | 57 µM (≈ 25.5 µg/mL) | 0.062 µM | 0.079 µM | 0.14 µM | 14000 nm/s | inactive | inactive | inactive | inactive | inactive | Active | inactive
CCCCN1CCC(N(Cc2ccccc2)C(=O)Nc2cccc(C(F)(F)F)c2)CC1 | > 40 µM | > 22000 nm/s | > 40 µM | 70 µM (≈ 30.3 µg/mL) | 0.26 µM | 0.14 µM | 0.7 µM |  | inactive |  |  | inactive |  |  | inactive
CCCN1CCC(N(Cc2ccccc2)C(=O)Nc2cccc(C(F)(F)F)c2)CC1 | > 40 µM |  | > 23 µM | 39 µM (≈ 16.4 µg/mL) | 0.82 µM | 0.4 µM | 0.86 µM | 18000 nm/s |  |  |  |  |  |  | 
CC(C)(C)N1CCC(N(Cc2ccc3c(c2)OCO3)C(=O)Nc2cccc(C(F)(F)F)c2)CC1 | > 40 µM | > 22000 nm/s | > 40 µM | 75 µM (≈ 35.8 µg/mL) | 0.31 µM | 0.37 µM |  |  | inactive |  |  |  |  |  | 
